Data from ChEMBL document CHEMBL3739298, “(9βH)-Pimaranes and Derivatives from the Tuber of Icacina trichantha” (J Nat Prod, 2015).

Columns and labels:
Format in all cases: functional, cell-based
[1] = Cytotoxicity against human OVCAR3 cells after 72 hrs by cell proliferation assay; conditions: ovcar-3
Summary of the method: (§1)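 Cells from ATCC grown at 37 °C, 5% CO2 in RPMI 1640 with 10% FBS, penicillin 100 units/mL, streptomycin 100 μg/mL. Log-phase cells trypsinized, washed twice, seeded at 5000/well, left overnight. DMSO-dissolved samples tested at 20, 4, 0.8, 0.16, 0.032 μM (final DMSO 0.5%) for 72 h at 37 °C. Viable cells read by MTS-type absorbance assay; IC50 relative to DMSO control.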

MDA-MB-231 = test: Cytotoxicity against human MDA-MB-231 cells after 72 hrs by cell proliferation assay; summary of the method: as §1
MDA-MB-435 = test: Cytotoxicity against human MDA-MB-435 cells after 72 hrs by cell proliferation assay; summary of the method: as §1

| Compound | IC50 [1] | IC50 (MDA-MB-231) | IC50 (MDA-MB-435; mda-mb-435) | IC50 (MDA-MB-435; Homo sapiens, MDA-MB-435, 72 h, read-out: IC50) |
| --- | --- | --- | --- | --- |
| C[C@]12C(=O)OC[C@@]3(CC[C@@H]1O)[C@@H]1CC(=O)c4ccoc4[C@@H]1C[C@@H](O)[C@H]32 | Not Active | Not Active | Not Active |  |
| C[C@@]12C(=O)CC[C@]3(C)[C@@H]4CC[C@@]5(C)[C@@H](O)CO[C@H]5C4=C[C@@H](OC1=O)[C@@H]23 | Not Active | Not Active | Not Active |  |
| COc1cc2c(c3occc13)[C@@H](O)[C@H]1OC(=O)[C@]3(C)[C@H]1[C@]21CCC3(O)OC1 | Not Active | Not Active | Not Active |  |
| CO[C@@]12OC[C@@H](O)[C@]1(C)CC[C@@H]1C2=C[C@H]2OC(=O)[C@]3(C)[C@H]2[C@]12CCC3(O)OC2 | Not Active | Not Active |  | 7.04 µM |
| C[C@]12C(=O)O[C@@H]3Cc4c(cc(O)c5ccoc45)[C@@]4(CCC1(O)OC4)[C@@H]32 | Not Active | Not Active | Not Active |  |
